In the data set the test system is MS2 coat protein. The data set is described as follows: apparent Kd, MS2 coat protein; higher = weaker binding; RNA-MaP array; FMN 200 µM where present. Summed up: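 SNAP-549-labelled MS2 coat protein, doubled from 0.7 or 1.5 nM to 3 µM, was titrated over designs transcribed by stalled E. coli RNA polymerase on Illumina sequencing-chip clusters. Titrations were run without and then with constant ligand in 100 mM Tris-HCl pH 7.5, 80 mM KCl, 4 mM MgCl2, BSA, DTT, yeast tRNA and Tween-20. The apparent Kd is the median of filtered per-cluster fits to green signal normalised to red-channel RNA signal and control-cluster median Fmax.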

Setting [1] is: designed as: ON switch for flavin mononucleotide, no ligand.
Setting [2] is: ligand present: flavin mononucleotide, designed as: ON switch for flavin mononucleotide.
The mark [3] stands for this setting: designed as: OFF switch for flavin mononucleotide, no ligand.
[4] abbreviates: ligand present: flavin mononucleotide, designed as: OFF switch for flavin mononucleotide.

In general, apparent Kd refers to a dissociation constant that holds for the conditions of the assay. Turning to “AAUCGCGGUCGAAAGCGGUUGCAUGAGGAUAUCCUGAGACAUGAGGAUCACCCAUGUAGACUGCAGGAGAAGGCAUGGAAAGAA”, the “apparent Kd” value runs as follows: under setting [1], 244 nM; under setting [2], 21.1 nM.
For “AAUUAAUUAAUACAUGAGGAUCACCCAUGUAAUUAUUAGAUCUAGGAUAUCAGCUCGAUUAGAGCUGAGAAGGAGAUCACAUGU”, in that order: 18.5 nM and 14.8 nM.
As for “GCUGGACAAGGAUAUGCAUUCGUGCUUCGGCACGUAAGGUCACAUGAGGAUCACCCAUGUAGAAGGUGUCCAGC”, the “apparent Kd” value amounted to 18.6 nM under setting [3] and 34 nM under setting [4].
On to “GUGUACAGAGGAUAUACAUAAGCUAGGAAACUAGCAAACUCACAUGAGGAUCACCCAUGUAGAAGGCUGUACAC”, for which the “apparent Kd” value is 48 nM under setting [3] and 257 nM under setting [4].
Regarding “UAUCGUGUUCGAGGAUAUGAAACUAGGCCGGGCACUGUAUACCCGCCUGUCUCAGAAGGCGGACAUGAGGAUCACCCAUGUAAA”, the “apparent Kd” value under setting [3] is 202 nM and the “apparent Kd” value under setting [4] stood at 17.4 nM.
For the sequence “UCGUUGUCAGGAUAUCGUUAAUUUAAUUGUUUGUAUUAGUUCGAGAAGGGACAUGAGGAUCACCCAUGUUUGCU”, the “apparent Kd” value is, setting by setting: under setting [3], 31 nM; under setting [4], 86.8 nM.
Take “UUUUUGUUCAAGAAGGAUGUUUUAGUUUAGAUCAUAGGAUAUUGAUAUAUUGUAGACUCAUGUAACAUGAGGAUCACCCAUGUA”: the “apparent Kd” value by setting is: under setting [1], 101 nM; under setting [2], 65.4 nM.
As for “GUGCAUACGUGAGGAUAUGUAUUAGAUAGUGGUACAGAAGGCAUGUCUGAUGACAUGAGGAUCACCCAUGUUGGCACAGUGCGC”, the “apparent Kd” value under setting [1] was 59.7 nM and the “apparent Kd” value under setting [2] came out at 29.6 nM.
Regarding “UUAAAUCAUGUAGGAUAUGCAUGGCGAAGCUACGCAGAAGGACAUGAGGAUCACCCAUGUUAUAGCUAGCCAGUUCGCUGGCAA”, the “apparent Kd” value worked out at 23.6 nM under setting [3] and 164 nM under setting [4].
For “AAUAUGGGAGGAUAUGCAUAGAUAAAGAAACAUGUUCAACCACAUGAGGAUCACCCAUGUAGAAGGCCCAUAUA”, the “apparent Kd” value under setting [3] came out at 34.6 nM and the “apparent Kd” value under setting [4] was found to be 129 nM.
As for “CCCGACCAGAAGUCGGUACGGAGGAGAAGGCGCCUCCUGGGUCCACAUGAGGAUCACCCAUGUGGCGAGGAUAUCCUCAGUUUU”, the “apparent Kd” value is 13.7 nM under setting [3] and 119 nM under setting [4].
The like results for “UAUAAGAACGAAGGAUAUGGUUACAUGAGGAUCACCCAUGUAUUAAUUUUGAUCUAUUUUUAUAACCAGAAGGUCGAGAGUAAA” were, in that order, 36.2 nM and 49.5 nM.
As for “CCGGUUUAGGAGGAUAUAGGAGUCGAUAGACACCUAGAAGGCCUAACAUGAGGAUCACCCAUGUGACCUACCGG”, the “apparent Kd” value by setting is: under setting [3], 51.1 nM; under setting [4], 177 nM.
As to “CGGCCCUAUCGAGGAUAUAAGUCUAGGACAUGAGGAUCACCCAUGUAUGUCUUAGAAGGCGAUAGGGCCAGCCUGUUACAGGCA”, the “apparent Kd” value runs as follows: under setting [1], 29.7 nM; under setting [2], 6.23 nM.
As for “AAAAAACAUGAGGAUCACCCAUGUAAAAAAAACACAGGAUAUCCCUUUUUUAAAAAAAAAGGAGAAGGGUGAAAAA”, the “apparent Kd” value is, setting by setting: under setting [1], 41.6 nM; under setting [2], 32.9 nM.
For “GACUUGUUAGGAUAUCUUACAUUUGCAUCAUAGUAACCAUUGGAGAAGGGACAUGAGGAUCACCCAUGUUUGGA”, the “apparent Kd” value is, setting by setting: under setting [3], 31.6 nM; under setting [4], 30.1 nM.
Turning to “CAGUACUGAGGAUAUACAUGAGGAUCACCCAUGUGUUCCAGCUAGGUAACUAGCAAAAGUAGAAGGCAGUACUG”, the “apparent Kd” value reads like this: under setting [3], 23.6 nM; under setting [4], 321 nM.
The like results for “GUAGCAACAUGAGGAUCACCCAUGUAGGAUAUCGCUAUUGUAAUCAUGAAACAUGAUUACAAUAGCGAGAAGGACAUAUGCUAG” were, in that order, 14.9 nM and 12.8 nM.
Regarding “CUAUAUAUAUGAGGAUAUGUAUAUCCAACAUGAGGAUCACCCAUGUUGAGGAUCACCCAUGUAAAGCAGAAGGCAUAUAUAUAG”, the “apparent Kd” value by setting is: under setting [1], 22.7 nM; under setting [2], 13.4 nM.
For the sequence “GAAGUCUAUUGAGGAUAUCGUUAUCAAAGAUAAUGAGAAGGCAAACAAUCAUGAGGACAUGAGGAUCACCCAUGUUGUGACCAU”, the “apparent Kd” value reads like this: under setting [1], 26.6 nM; under setting [2], 13.6 nM.
With “CAGCGCUGUCGAGAGGAUAUGCGGUGAUGGACAUGAGGAUCACCCAUGUUAGCGAUAGCAUUACGGUAGAAGGCUCUGCAGCUGC”, the “apparent Kd” value under setting [1] came out at 128 nM and the “apparent Kd” value under setting [2] stood at 21 nM.
Consider “GCCCUCCCUGAGGAUAUUAUCUGGUUCGAUUGAUAAGAAGGCAGUACAUGAGGAUCACCCAUGUGGUUCGUUUG”, for which the “apparent Kd” value reads like this: under setting [3], 108 nM; under setting [4], 285 nM.
In the case of “ACAGUAUAUGUAGGAUAUCAUUGGCUAGGUAGGUGAGAAGGGCAUAGUACAUGAGGAUCACCCAUGUGUUGGUCCUCGCAGAAA”, the “apparent Kd” value by setting is: under setting [3], 634 nM; under setting [4], 380 nM.
On to “AAAACGUCAGGAUAUCCAAUAUAUGACAUGAGGAUCACCCAUGUUUCCACUCGUACCUCCGGAGAAGGGACUUUUU”, for which the “apparent Kd” value stood at 42.6 nM under setting [3] and 39.4 nM under setting [4].
Consider “UCGGCGCGAGGAUAUGCGGUUUGUGCUUCGGGCCCUCGCGUACAUGAGGAUCACCCAUGUAGAAGGCGCGCCGC”, for which the “apparent Kd” value runs as follows: under setting [3], 201 nM; under setting [4], 123 nM.
As for “CACUCGUGUCUAGGAUAUGAGUGACAAGCGCGAGAUUUUCUCGCCGCUAGCUCAGAAGGAGACAUGAGGAUCACCCAUGUAAGG”, the “apparent Kd” value is 59.7 nM under setting [3] and 12.5 nM under setting [4].
Take “GGGUACAUGGGAGGAUAUGGGAAGAUACAUGAGGAUCACCCAUGUUUAAGAAUGCCGAGAGGCAACUAGAAGGCCCAUGUACCG”: the “apparent Kd” value is, setting by setting: under setting [1], 1040 nM; under setting [2], 49 nM.
As for “AAUCGUAGAACGAUCACUACCAGUCAGGAUAUACAUGAGGAUCACCCAUGUCGUGUCGACAGCAUGUAGAAGGGACGGUUAUAU”, the “apparent Kd” value turned out to be 27.1 nM under setting [3] and 66 nM under setting [4].
For “UUACUACAUGAGGAUCACCCAUGUCAGGAUAUUGUAUAUACCUUGGAAUACGUGUCUACAAGAAGGGACUAUAU”, in that order: 23.7 nM and 22.5 nM.
On to “CAUCUUGUGUGAGGAUAUAAUGAUAAGAGGACAUUAGAAGGCACAUGAGGAUCACCCAUGUGGCCAGGUCGGCGGCUCCAUAUA”, for which the “apparent Kd” value by setting is: under setting [3], 11.4 nM; under setting [4], 17.3 nM.
The like results for “GUUUAGUGAGGAUAUGUGGCUUCGAUCGUGCGCGGUCUGCUACAGAAGGCACAUGAGGAUCACCCAUGUUUCUC” were, in that order, 173 nM and 527 nM.
For “GAUAGGCGAGGAUAUACAUGAGGAUCACCCAUGUAAGUAAGCCUGGCUGAAACUGAAUGUAGAAGGCGCACAUU”, in that order: 18.4 nM and 45.1 nM.
For “AAUGAGACCGCAGGAUAUCCACAUGAGGAUCACCCAUGUUCUCAGGUCGGAAGCACGACCUGCGAGGAGAAGGGCGACCUCAUA”, the “apparent Kd” value is 715 nM under setting [1] and 36.5 nM under setting [2].
In the case of “ACAUGAGGCGCAGGAUAUGCAACAUGAUGAGUAGCAGAAGGGUGACAACAUGAGGAUCACCCAUGUAACAUGAGGAUCACCCAU”, the “apparent Kd” value under setting [3] was 28.3 nM and the “apparent Kd” value under setting [4] is 33.3 nM.
For the sequence “UAUAAACAUGAGGAUCACCCAUGUAAUAAUAUGGGAGGAUAUCAGAUUUAAUUUAAUUUAUGAGAAGGCCUAAUAU”, the “apparent Kd” value is, setting by setting: under setting [1], 627 nM; under setting [2], 43.1 nM.
For the sequence “AUCAGCUCGUCAGGAUAUACGCCACUGCGUCAGCAGUGUGGUAAGAUCACAUGAGGAUCACCCAUGUAGAAGGGACGAGCUGAU”, the “apparent Kd” value reads like this: under setting [3], 10.9 nM; under setting [4], 147 nM.
With “UGGUACUACGGAGGAUAUCAUGUAUAUACAUGAGGAUCACCCAUGUCGUACGAGAGUACGGAGAUUGAGAAGGCCGUAGUACCU”, the “apparent Kd” value reads like this: under setting [1], 38.7 nM; under setting [2], 16.2 nM.
With “GAGGUGUUAGGAUAUCGGAGAUGGAGAAGAACGGGAAGAGGCGAGAAGGAACAUGAGGAUCACCCAUGUAGGUG”, the “apparent Kd” value stood at 433 nM under setting [3] and 329 nM under setting [4].
Turning to “AAAAUAAGUGUGAGGAUAUGCUGGUCCUUGGAUCAGCAGAAGGCACAUGAGGAUCACCCAUGUAAUAUAUUUAU”, the “apparent Kd” value under setting [3] came to 84.7 nM and the “apparent Kd” value under setting [4] stood at 295 nM.
For “CCAUUUCAGUAAGGAUAUAUAAACAUGACGAUACAUGAGGAUCACCCAUGUGUAGAAGGUACUAAUACAUAUAAUACAAUGCUC”, the “apparent Kd” value came to 19.2 nM under setting [3] and 15.7 nM under setting [4].
As to “AUAGCUGGGAAGUAAACUCGUGCGGCAGAAGGGUGAUACUGGACAUGAGGAUCACCCAUGUGCACACAGGAUAUGCCCGCGAGC”, the “apparent Kd” value was determined as 207 nM under setting [1] and 35 nM under setting [2].
Consider “CAGUACUGAGGAUAUACAUGAGGAUCACCCAUGUGCUUUAGCUAGGAUACUAGCAUCAGUAGAAGGCAGUACUG”, for which the “apparent Kd” value reads like this: under setting [3], 12.8 nM; under setting [4], 29.4 nM.
For “GAUUUAGAGCAGGAUAUCAUAGAAUUGUAUGAAUGAGAAGGGCUCACAUGAGGAUCACCCAUGUGGUCCUAGAU”, in that order: 21.7 nM and 132 nM.
For “AAGAAGUGAGGAUAUCCUGCUCGUCACUUGCGUGAUGAGUAGGAGAAGGCACAUGAGGAUCACCCAUGUAAAGA”, in that order: 37.4 nM and 41.6 nM.
On to “UUGUUGUAUGUAGGAUAUGCGUAUUAUUAUUAUGCAGAAGGACAUGAGGAUCACCCAUGUAUAUUAUUAUUAUAUAUUAUAUAU”, for which the “apparent Kd” value amounted to 26.9 nM under setting [3] and 56.1 nM under setting [4].
For “UCCUUGUCCUGAGGAUAUCCGCGGUUCCCAAAAGGAGAAGGCAGGACAUGAGGAUCACCCAUGUACCCAGAACACGUGCAGAGU”, in that order: 14.6 nM and 90.9 nM.
“AUUUAAAUGUCAGGAUAUGGUAGAUUAUUCUUAUCAGAAGGGAUAAUUAUACUCAAGUACAUGAGGAUCACCCAUGUUAAAUCA”: the “apparent Kd” value by setting is: under setting [1], 10.3 nM; under setting [2], 10.3 nM.
Take “GUAGCAUAAUCAGGAUAUUCAGCGAAUAGAUAGACAUGAGGAUCACCCAUGUGGCGAAAGCCUAGGGAGAAGGGAUAAUGCUAC”: the “apparent Kd” value runs as follows: under setting [1], 200 nM; under setting [2], 35.8 nM.
